Entries after “also recorded” stand apart in the source; their conditions may differ. Ends that are not written are not given here.
Legend:
HSV-1 (F strain) = assay: Post-entry inhibition assay; type: cell-based; settings: time of addition experiment, peptide added to cells at 5 μg/mL after HSV-1 infection
Vero cells [1] = assay: MTT cytotoxicity assay; type: cell-based, African green monkey; settings: 48 h incubation, 0 to 200 μg/mL
How it was run: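 Vero cells were grown in MEM with 10% FBS at 37 ℃ and 5% CO2, seeded and cultured for 24 h. Medium was then replaced with fresh medium holding peptide at 0–200 μg/mL for 48 h at 37 ℃. MTT stock (5 mg/mL in PBS) was added for 4 h. Formazan was dissolved in DMSO for 10 min at room temperature and absorbance read at 570 nm.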

Vero cells [2] = assay: Cellular uptake and localization of FITC-labeled peptides; type: cell-based, African green monkey; settings: N-terminus FITC-labeled peptide, 10 μg/mL, 24 h at 37 ℃; confocal microscopy and flow cytometry (average FITC intensity)

With LWHHIWHFVHHLI-NH2 [Eval418-FH5] the “inhibitory rate of plaque formation when added after HSV-1 infection” value (HSV-1 (F strain)) was 29.72%, the “CC50 (50% cytotoxicity concentration)” value (Vero cells [1]) was 106.68 µg/mL and the “cellular uptake in Vero cells” value (Vero cells [2]) was “significant cellular uptake; also recorded: considerable cellular uptake”.

— article PMC5743469 (Theranostics, 2018)
